Measurements as given in ChEMBL document CHEMBL1122710, “6-Methylangelicins: a new series of potential photochemotherapeutic agents for the treatment of psoriasis” (J Med Chem, 1984).
Values joined by “and” are separate entries in the source; they are usually repeats but may differ in a detail not shown here. Equal entries are not always repeated. Active and inactive are the calls of the source. No cut-off for these calls is given here.

How the values were obtained:
Nucleic Acid [1] = test: (§1) Compound was evaluated for the association constant to an isolated site of DNA; format: nucleic-acid assay; design: unit not given here; details: Bos taurus
[2] = Percentage of clearance of psoriatic lesions by the compound at dose of 8 J/cm e2 ultraviolet-A radiation; format: ADME, organism-based; details: in vivo
How it was run: (§2)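 Psoriasis patients, with 4×4 cm skin areas per treatment. Ethanolic solution (0.1% w/v) is applied topically to 5 μg/cm² and left to evaporate. After 20 min, the area is irradiated with a UV-A fluorescent PUVA lamp. Starting dose is 2.5 J/cm², increased up to 13 J/cm² by skin tolerance. Control areas get compound without UV-A, or UV-A alone.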

[3] = Percentage of clearance of psoriatic lesions by the compound at dose of 9 J/cm e2 ultraviolet-A radiation; format: ADME, organism-based; details: in vivo; how it was run: as §2
Nucleic Acid [4] = test: Compound was evaluated for the binding parameter by determining rate constant; format: nucleic-acid assay; details: Bos taurus
Homo sapiens [5] = organism: Homo sapiens; test: Pigmentation capacity at dose of 8 J/cm e2 ultraviolet-A radiation in patient; + = moderate; format: functional, organism-based; how it was run: as §2
Homo sapiens [6] = organism: Homo sapiens; test: Number of treatments at dose of 9 J/cm e2 ultraviolet-A radiation; format: functional; how it was run: as §2
Homo sapiens [7] = organism: Homo sapiens; test: Number of treatments at dose of 8 J/cm e2 ultraviolet-A radiation; format: functional; how it was run: as §2
[8] = Percentage of clearance of psoriatic lesions by 8-methoxypsoralen (8-MOP) for comparison at dose of 8 J/cm e2 ultraviolet-A radiation; format: ADME, organism-based; details: in vivo; how it was run: as §2
Homo sapiens [9] = organism: Homo sapiens; test: Erythema induction by the compound at dose of 9 J/cm e2 ultraviolet-A radiation in patient; - = absent; format: functional, organism-based; how it was run: as §2
Nucleic Acid [10] = test: Compound was evaluated for the binding parameter by determining the number of nucleotides occluded by a bound angelicin (n); format: nucleic-acid assay; details: Bos taurus
Homo sapiens [11] = organism: Homo sapiens; test: Pigmentation capacity at dose of 9 J/cm e2 ultraviolet-A radiation in patient; + = moderate; format: functional, organism-based; how it was run: as §2
[12] = Percentage of clearance of psoriatic lesions by 8-methoxypsoralen (8-MOP) for comparison at dose of 9 J/cm e2 ultraviolet-A radiation; format: ADME, organism-based; details: in vivo; how it was run: as §2
Mus musculus = organism: Mus musculus; test: Compound was evaluated for 50% inhibition of DNA synthesis in Ehrlich ascites tumor cells by irradiation (365 nM) at 1.9 x 10e -5M incubated with [3H]thymidine at 37 degree C (p 0.05); format: functional
How it was run: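 Ehrlich ascites tumor cells (2×10^7 cells/mL in Hanks' solution) are irradiated on ice with the compound present, using an HPW 125 lamp at 20 cm. 2×10^6 cells are then pulsed with 1 μCi [3H]thymidine for 15 min at 37 °C. TCA-insoluble counts are taken as % of untreated controls, at least duplicates per dose. UV-A dose for 50% inhibition is derived by probit analysis.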

Homo sapiens [13] = organism: Homo sapiens; test: Erythema induction by the compound at dose of 8 J/cm e2 ultraviolet-A radiation in patient; - = absent; format: functional, organism-based; how it was run: as §2
Nucleic Acid [14] = test: (§3) Compound was evaluated for the frequency of the binding site that is the number of molecules bound to every nucleotide (1/n); format: nucleic-acid assay; details: Bos taurus
Bos taurus [15] = organism: Bos taurus; test: as §3
Bos taurus [16] = organism: Bos taurus; test: as §1
Homo sapiens [17] = organism: Homo sapiens; test: Erythema induction by the compound at dose of 4 J/cm e2 ultraviolet-A radiation in patient; - = absent; format: functional, organism-based; how it was run: as §2
[18] = Percentage of clearance of psoriatic lesions by the compound at dose of 10 J/cm e2 ultraviolet-A radiation; format: ADME, organism-based; details: in vivo; how it was run: as §2
Homo sapiens [19] = organism: Homo sapiens; test: (§4) Number of treatments at dose of 6 J/cm e2 ultraviolet-A radiation; format: functional; how it was run: as §2
Homo sapiens [20] = organism: Homo sapiens; test: Number of treatments at dose of 10 J/cm e2 ultraviolet-A radiation; format: functional; how it was run: as §2
[21] = Percentage of clearance of psoriatic lesions by 8-methoxypsoralen (8-MOP) for comparison at dose of 10 J/cm e2 ultraviolet-A radiation; format: ADME, organism-based; details: in vivo; how it was run: as §2
Homo sapiens [22] = organism: Homo sapiens; test: Erythema induction by 8-methoxypsoralen (8-MOP) for comparison at dose of 8 J/cm e2 ultraviolet-A radiation in patient, +=moderate; format: functional, organism-based; how it was run: as §2
[23] = Percentage of clearance of psoriatic lesions by 8-methoxypsoralen (8-MOP) for comparison at dose of 6 J/cm e2 ultraviolet-A radiation; format: ADME, organism-based; details: in vivo; how it was run: as §2
Homo sapiens [24] = organism: Homo sapiens; test: as §4; format: functional; how it was run: as §2; remark: listed apart in the source
Homo sapiens [25] = organism: Homo sapiens; test: Number of treatments at dose of 4 J/cm e2 ultraviolet-A radiation (patient); format: functional; how it was run: as §2
Homo sapiens [26] = organism: Homo sapiens; test: Erythema induction by the compound at dose of 6 J/cm e2 ultraviolet-A radiation in patient; - = absent; format: functional, organism-based; how it was run: as §2
Homo sapiens [27] = organism: Homo sapiens; test: Pigmentation capacity of 8-methoxypsoralen (8-MOP) for comparison at dose of 4 J/cm e2 ultraviolet-A radiation in patient; - = absent; format: functional, organism-based; how it was run: as §2
Homo sapiens [28] = organism: Homo sapiens; test: Pigmentation capacity at dose of 6 J/cm e2 ultraviolet-A radiation in patient; + = moderate; format: functional, organism-based; how it was run: as §2
[29] = Percentage of clearance of psoriatic lesions by the compound at dose of 4 J/cm e2 ultraviolet-A radiation; format: ADME, organism-based; details: in vivo; how it was run: as §2
[30] = Percentage of clearance of psoriatic lesions by the compound at dose of 6 J/cm e2 ultraviolet-A radiation; format: ADME, organism-based; details: in vivo; how it was run: as §2
Homo sapiens [31] = organism: Homo sapiens; test: Pigmentation capacity of 8-methoxypsoralen (8-MOP) for comparison at dose of 8 J/cm e2 ultraviolet-A radiation in patient; +=moderate; format: functional, organism-based; how it was run: as §2
Homo sapiens [32] = organism: Homo sapiens; test: Erythema induction by the compound at dose of 10 J/cm e2 ultraviolet-A radiation in patient; - = absent; format: functional, organism-based; how it was run: as §2
Homo sapiens [33] = organism: Homo sapiens; test: Pigmentation capacity of 8-methoxypsoralen (8-MOP) for comparison at dose of 6 J/cm e2 ultraviolet-A radiation in patient; + = moderate; format: functional, organism-based; how it was run: as §2
Homo sapiens [34] = organism: Homo sapiens; test: Pigmentation capacity of 8-methoxypsoralen (8-MOP) for comparison at dose of 10 J/cm e2 ultraviolet-A radiation in patient; +=moderate; format: functional, organism-based; how it was run: as §2

For Cc1cc2ccc(=O)oc2c2c(C)coc12, the K (Nucleic Acid [1]) was 6300, the Lesion_Clearance [2] was 100% and the Lesion_Clearance [3] was 90%. For the same compound, the Rate constant (Nucleic Acid [4]) was 0.099 min⁻¹, the Pigmentation capacity (Homo sapiens [5]) was “moderate” and the Activity (Homo sapiens [6]) was 15. The Activity (Homo sapiens [7]) was 15, the Lesion_Clearance [8] was 85% and the Erythema induction (Homo sapiens [9]) was “inactive”. The Activity (Nucleic Acid [10]) was 16.4, the Pigmentation capacity (Homo sapiens [11]) was “moderate” and the Lesion_Clearance [12] was 70%. For the same compound, the ID50 (Mus musculus) was 2.2e+18 quanta, the Erythema induction (Homo sapiens [13]) was “inactive” and the Activity (Nucleic Acid [14]) was 0.061.

Work on Cc1cc2ccc(=O)oc2c2ccoc12 yielded an Activity (Bos taurus [15]) of 0.048, a Rate constant (Nucleic Acid [4]) of 0.036 min⁻¹ and an Activity (Nucleic Acid [10]) of 20.8. It also gave a K (Bos taurus [16]) of 925 and an ID50 (Mus musculus) of 2.63e+19 quanta.

Cc1cc2c(o1)c(C)c(C)c1ccc(=O)oc12 showed a K (Nucleic Acid [1]) of 3730, a Rate constant (Nucleic Acid [4]) of 0.023 min⁻¹ and an Activity (Nucleic Acid [10]) of 14.3. For the same compound, the ID50 (Mus musculus) was 3e+19 quanta and the Activity (Nucleic Acid [14]) was 0.07.

Cc1cc2c(o1)c(C)cc1c(C)cc(=O)oc12 showed a K (Nucleic Acid [1]) of 3310, a Rate constant (Nucleic Acid [4]) of 0.0702 min⁻¹ and an Activity (Nucleic Acid [10]) of 22.2. For the same compound, the ID50 (Mus musculus) was 3.87e+18 quanta and the Activity (Nucleic Acid [14]) was 0.045.

For Cc1cc(=O)oc2c1cc(C)c1occ(C)c12, the K (Nucleic Acid [1]) was 10100, the Lesion_Clearance [2] was 100% and the Erythema induction (Homo sapiens [17]) was “inactive”. The Lesion_Clearance [18] was 90%, the Activity (Homo sapiens [19]) was 9 and the Activity (Homo sapiens [20]) was 15. The Lesion_Clearance [21] was 90%, the Erythema induction (Homo sapiens [22]) was “moderate” and the Rate constant (Nucleic Acid [4]) was 0.133 min⁻¹. For the same compound, the Lesion_Clearance [23] was 80% and 85%, the Activity (Homo sapiens [24]) was 9 and the Activity (Homo sapiens [25]) was 11. For the same compound, the Erythema induction (Homo sapiens [26]) was “inactive”, the Pigmentation capacity (Homo sapiens [27]) was “inactive” and the Pigmentation capacity (Homo sapiens [28]) was “moderate”. It also gave a Lesion_Clearance [29] of 95%, a Lesion_Clearance [30] of 100% and an Activity (Homo sapiens [7]) of 11. For the same compound, the Lesion_Clearance [8] was 75%, the Activity (Nucleic Acid [10]) was 11 and the Pigmentation capacity (Homo sapiens [31]) was “moderate”. The Erythema induction (Homo sapiens [32]) was “inactive”, the ID50 (Mus musculus) was 6e+16 quanta and the Erythema induction (Homo sapiens [13]) was “inactive”. For the same compound, the Pigmentation capacity (Homo sapiens [33]) was “moderate”, the Activity (Nucleic Acid [14]) was 0.091 and the Pigmentation capacity (Homo sapiens [34]) was “moderate”.

In the case of Cc1c(C)c2occc2c2oc(=O)ccc12, the ID50 (Mus musculus) is reported as 3e+19 quanta.

For Cc1cc2c(o1)c(C)cc1ccc(=O)oc12, the K (Nucleic Acid [1]) was 1980, the Rate constant (Nucleic Acid [4]) was 0.03 min⁻¹ and the Activity (Nucleic Acid [10]) was 12.8. The ID50 (Mus musculus) was 1.19e+19 quanta and the Activity (Nucleic Acid [14]) was 0.078.

Cc1cc(=O)oc2c1cc(C)c1occc12 showed a K (Nucleic Acid [1]) of 2990, a Rate constant (Nucleic Acid [4]) of 0.0523 min⁻¹ and an Activity (Nucleic Acid [10]) of 15.9. The ID50 (Mus musculus) was 4e+18 quanta and the Activity (Nucleic Acid [14]) was 0.063.

For O=c1ccc2ccc3occc3c2o1 [ANGELICIN], the K (Nucleic Acid [1]) was 560, the Rate constant (Nucleic Acid [4]) was 0.011 min⁻¹ and the Activity (Nucleic Acid [10]) was 15.9. The ID50 (Mus musculus) was 2.5e+19 quanta and the Activity (Nucleic Acid [14]) was 0.063.

In the case of COc1c2occc2cc2ccc(=O)oc12 [METHOXSALEN], the K (Nucleic Acid [1]) is reported as 736, the Rate constant (Nucleic Acid [4]) is reported as 0.031 min⁻¹ and the Activity (Nucleic Acid [10]) is reported as 7.81. For the same compound, the ID50 (Mus musculus) was 1.38e+19 quanta and the Activity (Nucleic Acid [14]) was 0.128.
